Calls of active or inactive are those of the source.
How the values were obtained:
ScN2a [1] = test: Antiprion activity in mouse ScN2a cells assessed as reduction in PrPSc level at 2 uM after 3 days by dot blot assay relative to control; assay type: cell-based; design: scale not given: the % may be the effect or the level left
Summary of the method: (§1)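 Compound was added at a final 20.0 or 2.0 µM, then incubated 3 days (ScN2a at 37 °C, SMB at 35 °C). Lysates were dot-blotted to PVDF, treated with proteinase K (25 µg/ml, 90 min, 37 °C) and denatured with guanidinium thiocyanate. PrPres was probed with rabbit 1023 antiserum and detected by ECL. Signal is relative to untreated control (100%), from three independent experiments.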

[2] = Inhibition of mouse recombinant alexa fluor 488-labeled PrPC expressed in Escherichia coli BL21(DE3) RIL assessed as inhibition of association with PrPSc measured for 10 secs by SIFT-based confocal microscopy
Summary of the method: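 SIFT assay: Alexa-488-labelled mouse rPrP and Alexa-647-labelled L42 antibody (each about 2–6 nM) were mixed with diluted human PrPSc and compound in 20 mM potassium phosphate pH 6 with 0.1% Nonidet P40. Dilution series 0.1–100 µM. Read by dual-colour confocal FIDA as 2D intensity histograms, with cut-offs set from controls. EC50 is half-maximal inhibition of rPrP binding to PrPSc.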

SMB [3] = test: Antiprion activity in mouse SMB cells assessed as reduction in PrPSc level at 20 uM after 3 days by dot blot assay relative to control; assay type: cell-based; design: scale not given: the % may be the effect or the level left; summary of the method: as §1
[4] = Antiprion activity in mouse ScN2a cells assessed as reduction in PrPSc level after 3 days by dot blot assay relative to control; assay type: cell-based; settings: 72 h
[5] = Antiprion activity in mouse SMB cells assessed as reduction in PrPSc level after 3 days by dot blot assay relative to control; assay type: cell-based; settings: 72 h
ScN2a [6] = test: Antiprion activity in mouse ScN2a cells assessed as reduction in PrPSc level at 20 uM after 3 days by dot blot assay relative to control; assay type: cell-based; design: scale not given: the % may be the effect or the level left; summary of the method: as §1
SMB [7] = test: Antiprion activity in mouse SMB cells assessed as reduction in PrPSc level at 2 uM after 3 days by dot blot assay relative to control; assay type: cell-based; design: scale not given: the % may be the effect or the level left; summary of the method: as §1
ScN2a [8] = test: Antiprion activity in mouse ScN2a cells assessed as inhibition of PrPSc formation at 17 uM after 3 days by dot blot assay relative to control; assay type: cell-based

Row | Compound | Activity (ScN2a [1]) | EC50 ([2]; read-out: EC50) | Activity (SMB [3]) | EC50 [4] | EC50 [5] | Activity (ScN2a [6]) | Activity (SMB [7]) | EC50 [2] | inhibition (ScN2a [8])
1 | CCCCNC(=O)c1cc(NC(=O)CN2CCCC2)ccc1OC1CCCCC1 | 38% | 200 µM | 38% | 3.14 µM | 7.81 µM | 32% | 67% | – | –
2 | CCCCNC(=O)c1cc(NC(=O)CN2CCCCC2)ccc1OC(C)C | 78% | – | 72% | 6.86 µM | 161 µM | 29% | 58% | Not Active | –
3 | CCCCNC(=O)c1cc(NC(=O)CN2CCCC2)ccc1Oc1ccc(OCCCC)cc1 | 52% | 30 µM | 58% | 2.98 µM | 53.6 µM | 19% | 82% | – | –
4 | CCCCNC(=O)c1cc(NC(=O)CN2CCCCC2)ccc1Oc1ccc(C(F)(F)F)cc1 | 35% | 70 µM | 53% | 2.08 µM | 30 µM | 17% | 80% | – | –
5 | C#CCOc1ccc(NC(=O)CN2CCCC2)cc1C(=O)NCCCC | 43% | – | 65% | 3.52 µM | 99.2 µM | 32% | 74% | Not Active | –
6 | CCCCNC(=O)c1cc(NC(=O)CN2CCCC2)ccc1Oc1ccccc1 | 48% | 200 µM | 82% | 5.52 µM | > 1000 µM | 41% | 92% | – | –
7 | CCCCNC(=O)c1cc(NC(=O)CN2CCCC2)ccc1OC(C)C | 42% | – | 48% | 2.76 µM | 10.8 µM | 24% | 59% | Not Active | –
8 | CCCCNC(=O)c1cc(NC(=O)CN2CCCC2)ccc1Oc1ccc(C)cc1 | 32% | 70 µM | 55% | 1.83 µM | 18.9 µM | 13% | 61% | – | –
9 | CCCCNC(=O)c1cc(NC(=O)CN2CCCC2)ccc1OC12CC3CC(CC(C3)C1)C2 | 34% | 80 µM | 42% | 2 µM | 12.4 µM | 16% | 77% | – | –
10 | CCCCCCCC/C=C\CCCCCCCOCC(C[N+](C)(C)CCNC(=O)C(CCCNCCCN)NCCCN)OCCCCCCC/C=C\CCCCCCCC (stereo not drawn) | – | – | – | – | – | – | – | – | Active
11 | C#CCOc1ccc(NC(=O)CN2CCCCC2)cc1C(=O)NCCCC | 76% | – | 66% | 9.28 µM | 97.2 µM | 37% | 70% | Not Active | –
12 | CCCCNC(=O)c1cc(NC(=O)CN2CCCCC2)ccc1OC1CCCCC1 | 37% | 80 µM | 65% | 2.39 µM | 108 µM | 22% | 76% | – | –
13 | CCCCNC(=O)c1cc(NC(=O)CN2CCCC2)ccc1Oc1ccc(F)cc1 | 45% | 200 µM | 92% | 4.7 µM | > 1000 µM | 39% | 57% | – | –
14 | CCCCNC(=O)c1cc(NC(=O)CN2CCCC2)ccc1Oc1ccc(C(F)(F)F)cc1 | 26% | 40 µM | 41% | 1.61 µM | 5.81 µM | 12% | 50% | – | –
15 | CCCCNC(=O)c1cc(NC(=O)CN2CCCC2)ccc1Oc1ccc(OC)cc1 | 36% | 198 µM | 75% | 2.92 µM | 866 µM | 31% | 74% | – | –
16 | CCCCNC(=O)c1cc(NC(=O)CN2CCCCC2)ccc1OC12CC3CC(CC(C3)C1)C2 | 27% | 50 µM | 36% | 1.65 µM | 5.22 µM | 12% | 54% | – | –
17 | CCCCNC(=O)c1cc(NC(=O)CN2CCCCC2)ccc1Oc1ccc(C)cc1 | 36% | 40 µM | 86% | 2.57 µM | > 1000 µM | 26% | 86% | – | –
18 | CCCCNC(=O)c1cc(NC(=O)CN2CCCC2)ccc1Oc1ccc(Cl)cc1 | 25% | 55 µM | 46% | 1.7 µM | 12.3 µM | 16% | 68% | – | –
19 | CCCCNC(=O)c1cc(NC(=O)CN2CCCCC2)ccc1Oc1ccccc1C(F)(F)F | 39% | 70 µM | 55% | 2.04 µM | 30.6 µM | 12% | 75% | – | –
20 | CCCCNC(=O)c1cc(NC(=O)CN2CCCCC2)ccc1Oc1ccc(OCCCC)cc1 | 61% | 50 µM | 52% | 3.73 µM | 24.3 µM | 21% | 76% | – | –
21 | CCCCNC(=O)c1cc(NC(=O)CN2CCCCC2)ccc1Oc1ccc(F)cc1 | 35% | 70 µM | 81% | 2.93 µM | > 1000 µM | 32% | 61% | – | –
22 | CCCCNC(=O)c1cc(NC(=O)CN2CCCCC2)ccc1Oc1ccc(Cl)cc1 | 35% | 20 µM | 49% | 2.25 µM | 15 µM | 21% | 68% | – | –
23 | CCCCNC(=O)c1cc(NC(=O)CN2CCCCC2)ccc1Oc1ccccc1 | 50% | 200 µM | 75% | 3.86 µM | 501 µM | 30% | 65% | – | –
24 | CCCCNC(=O)c1cc(NC(=O)CN2CCCCC2)ccc1Oc1ccc(OC)cc1 | 49% | 150 µM | 82% | 3.56 µM | > 1000 µM | 28% | 83% | – | –
25 | CCCCNC(=O)c1cc(NC(=O)CN2CCCC2)ccc1Oc1ccc(C(C)C)cc1 | 32% | 18 µM | 48% | 2.08 µM | 16.3 µM | 20% | 73% | – | –
26 | CCCCNC(=O)c1cc(NC(=O)CN2CCCC2)ccc1Oc1ccccc1C(F)(F)F | 16% | 25 µM | 54% | 1.42 µM | 16.5 µM | 15% | 61% | – | –
27 | CCCCNC(=O)c1cc(NC(=O)CN2CCCCC2)ccc1Oc1ccc(C(C)C)cc1 | 43% | 15 µM | 46% | 2.22 µM | 13.8 µM | 13% | 72% | – | –

From ChEMBL document CHEMBL2062371, “Synthesis of benzamide derivatives and their evaluation as antiprion agents” (Bioorg Med Chem, 2012)
